pEC50: −log10 of the molar value. Activity calls are given as the source filed them. No cut-off for these calls is given here.
What was measured:
NCI-H157 = assay: Antiproliferative activity against human NCI-H157 cells assessed as inhibition of cell viability measured for 6 to 7 days by cell titer glo assay; type: functional, cell-based
Procedure, shortened: (§1)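 Cells seeded in recommended growth medium, incubated overnight at 37°C in 5% CO2, then exposed to serial dilutions of inhibitor for 6–7 d. A parallel plate was read with CellTiter-Glo at compound addition as a T=0 value. The luminescent viability readout had no-cell background subtracted and was expressed as % of DMSO control.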

MIA PaCa-2 = assay: Antiproliferative activity against human Mia PaCa cells assessed as inhibition of cell viability measured for 6 to 7 days by cell titer glo assay; type: functional, cell-based; procedure, shortened: as §1
SK-BR-3 = assay: Antiproliferative activity against human SK-BR-3 cells assessed as inhibition of cell viability measured for 6 to 7 days by cell titer glo assay; type: functional, cell-based
Procedure, shortened: (§2)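 Cells seeded in recommended growth medium, held overnight at 37°C in 5% CO2, then exposed to serial dilutions of inhibitor for 6–7 d. A time-zero plate was read with CellTiter-Glo at dosing. Luminescent viability read at the end. No-cell wells subtracted as background, data expressed as percent of DMSO control.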

SUP-B15 = assay: Antiproliferative activity against human SUP-B15 cells assessed as inhibition of cell viability measured for 6 to 7 days by cell titer glo assay; type: functional, cell-based; procedure, shortened: as §2
L-428 = assay: Antiproliferative activity against human L-428 cells assessed as inhibition of cell viability measured for 6 to 7 days by cell titer glo assay; type: functional, cell-based; procedure, shortened: as §1
[1] = Antiproliferative activity against human RCH-ACV cells assessed as inhibition of cell viability measured for 6 to 7 days by cell titer glo assay; type: functional, cell-based; procedure, shortened: as §2
NCI-H460 = assay: Antiproliferative activity against human NCI-H460 cells assessed as inhibition of cell viability measured for 6 to 7 days by cell titer glo assay; type: functional, cell-based; procedure, shortened: as §2
MDA-MB-231 = assay: Antiproliferative activity against human MDA-MB-231 cells assessed as inhibition of cell viability measured for 6 to 7 days by cell titer glo assay; type: functional, cell-based; procedure, shortened: as §1
BC-3 = assay: Antiproliferative activity against human BC-3 cells assessed as inhibition of cell viability measured for 6 to 7 days by cell titer glo assay; type: functional, cell-based
Procedure, shortened: (§3)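 Tumor lines plated in recommended growth media, overnight at 37°C, 5% CO2, then given serial dilutions; a T=0 plate read with CellTiter-Glo at dosing. After 6–7 d of exposure, viability read by CellTiter-Glo luminescence. No-cell wells subtracted, data expressed as % of DMSO control.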

T47D = assay: Antiproliferative activity against human T47D cells assessed as inhibition of cell viability measured for 6 to 7 days by cell titer glo assay; type: functional, cell-based; procedure, shortened: as §2
SUD4 = assay: Antiproliferative activity against human SU-DHL-4 cells assessed as inhibition of cell viability measured for 6 to 7 days by cell titer glo assay; type: functional, cell-based; procedure, shortened: as §2
U-266 = assay: Antiproliferative activity against human U266B1 cells assessed as inhibition of cell viability measured for 6 to 7 days by cell titer glo assay; type: functional, cell-based
OCI-AML2 = assay: Antiproliferative activity against human OCI-AML2 cells assessed as inhibition of cell viability measured for 6 to 7 days by cell titer glo assay; type: functional, cell-based; procedure, shortened: as §2
HeLa = assay: Antiproliferative activity against human HeLa cells assessed as inhibition of cell viability measured for 6 to 7 days by cell titer glo assay; type: functional, cell-based; procedure, shortened: as §1
COLO 205 = assay: Antitumor activity in human COLO 205 cells xenografted in nude mouse assessed as reduction in tumor growth at 25 to 100 mg/kg, ip administered once daily for 5 consecutive days with 2 days off scheduled for 2 cycles measured upto 60 days; conditions: dose 25-100 mg/kg, time 60.0 day
CMK = assay: Antiproliferative activity against human CMK cells assessed as inhibition of cell viability measured for 6 to 7 days by cell titer glo assay; type: functional, cell-based; procedure, shortened: as §3
CCRF-HSB-2 = assay: Antiproliferative activity against human HSB-2 cells assessed as inhibition of cell viability measured for 6 to 7 days by cell titer glo assay; type: functional, cell-based; procedure, shortened: as §1
SU-DHL-5 = assay: Antiproliferative activity against human SU-DHL-5 cells assessed as inhibition of cell viability measured for 6 to 7 days by cell titer glo assay; type: functional, cell-based; procedure, shortened: as §2
JVM-3 = assay: Antiproliferative activity against human JVM-3 cells assessed as inhibition of cell viability measured for 6 to 7 days by cell titer glo assay; type: functional, cell-based; procedure, shortened: as §1
CCRF-SB = assay: Antiproliferative activity against human CCRF-SB cells assessed as inhibition of cell viability measured for 6 to 7 days by cell titer glo assay; type: functional, cell-based; procedure, shortened: as §3
[2] = Toxicity in SCID nude mouse xenografted with human MCF7 cells assessed as drug tolerance at 50 to 100 mg/kg, ip administered once daily for 5 consecutive days with 2 days off scheduled for 3 cycles measured upto 60 days; type: organism-based; conditions: in vivo, 1440 h, dose 50-100 mg/kg, time < 60 day
HL-60 = assay: Antiproliferative activity against human HL-60 cells assessed as inhibition of cell viability measured for 6 to 7 days by cell titer glo assay; type: functional, cell-based; procedure, shortened: as §1
CTV-1 = assay: Antiproliferative activity against human CTV-1 cells assessed as inhibition of cell viability measured for 6 to 7 days by cell titer glo assay; type: functional, cell-based; procedure, shortened: as §3
MCF7 = assay: Antiproliferative activity against human MCF7 cells assessed as inhibition of cell viability measured for 6 to 7 days by cell titer glo assay; type: functional, cell-based; procedure, shortened: as §1
EB2 = assay: Antiproliferative activity against human EB2 cells assessed as inhibition of cell viability measured for 6 to 7 days by cell titer glo assay; type: functional, cell-based; procedure, shortened: as §3
SR = assay: Antiproliferative activity against human SR cells assessed as inhibition of cell viability measured for 6 to 7 days by cell titer glo assay; type: functional, cell-based; procedure, shortened: as §2
[3] = Antiproliferative activity against HUVEC cells assessed as reduction in cell viability measured after 6 days by cell titer glo assay; type: toxicity, cell-based; conditions: human
Procedure, shortened: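 HUVECs (primary) in EGM-2 with 2% FBS and supplements, assayed in cycling and nonproliferating states. Cycling: 500 cells/well seeded 1 d before dosing. Nonproliferating: 35,000 cells in half-area wells seeded 4 d ahead, fresh media next day and media changed 1 d before dosing. 2-fold dilutions 20000 to 0.15 nmol/L, 6 d at 37°C, 5% CO2. CellTiter-Glo 30 min, background-subtracted, % of DMSO control.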

DLD-1 = assay: Antiproliferative activity against human DLD-1 cells assessed as inhibition of cell viability measured for 6 to 7 days by cell titer glo assay; type: functional, cell-based; procedure, shortened: as §3
SW1417 = assay: Antiproliferative activity against human SW1417 cells assessed as inhibition of cell viability measured for 6 to 7 days by cell titer glo assay; type: functional, cell-based; procedure, shortened: as §2
OCI-LY19 = assay: Antiproliferative activity against human OCILY19 cells assessed as inhibition of cell viability measured for 6 to 7 days by cell titer glo assay; type: functional, cell-based; procedure, shortened: as §2
MX1 = assay: Antiproliferative activity against human MX1 cells assessed as inhibition of cell viability measured for 6 to 7 days by cell titer glo assay; type: functional, cell-based; procedure, shortened: as §1
NOMO-1 = assay: Antiproliferative activity against human NOMO-1 cells assessed as inhibition of cell viability measured for 6 to 7 days by cell titer glo assay; type: functional, cell-based; procedure, shortened: as §2
Rec1 = assay: Antiproliferative activity against human REC1 cells assessed as inhibition of cell viability measured for 6 to 7 days by cell titer glo assay; type: functional, cell-based; procedure, shortened: as §2
CESS = assay: Antiproliferative activity against human CESS cells assessed as inhibition of cell viability measured for 6 to 7 days by cell titer glo assay; type: functional, cell-based; procedure, shortened: as §3

With `CCn1cc(-c2ccnc3[nH]c(-c4cccc(CN(C)C)c4)cc23)c(-c2ccc(NC(=O)N(C)C)cc2)n1` [GSK-1070916] the pEC50 (NCI-H157) was 8.10, the pEC50 (MIA PaCa-2) was 8.52 and the pEC50 (SK-BR-3) was 8.40. The pEC50 (SUP-B15) was 8.70, the pEC50 (L-428) was 7.51 and the pEC50 [1] was 8.40. The pEC50 (NCI-H460) was 7.85, the pEC50 (MDA-MB-231) was 7.96 and the pEC50 (BC-3) was 7.57. For the same molecule, the pEC50 (T47D) was 7.89, the pEC50 (SUD4) was 8.30 and the pEC50 (U-266) was 6.37. The pEC50 (OCI-AML2) was 8.40, the pEC50 (HeLa) was 7.89 and the Activity (COLO 205) was “inactive”. It also gave a pEC50 (CMK) of 7.57, a pEC50 (CCRF-HSB-2) of 8.52 and a pEC50 (SU-DHL-5) of 8.30. The pEC50 (JVM-3) was 8.70, the pEC50 (CCRF-SB) was 8.70 and the Activity [2] was “Toxic”. The pEC50 (HL-60) was 8.00, the pEC50 (CTV-1) was 8.40 and the pEC50 (MCF7) was 7.89. It also gave a pEC50 (EB2) of 8.70, a pEC50 (SR) of 8.52 and an EC50 at 6 days [3] of 3900 nM. It also gave a pEC50 (DLD-1) of 7.55, a pEC50 (SW1417) of 7.72 and a pEC50 (OCI-LY19) of 8.40. It also gave a pEC50 (MX1) of 8.10, a pEC50 (NOMO-1) of 8.70 and a pEC50 (Rec1) of 7.11. For the same molecule, the pEC50 (CESS) was 8.30.
